Compound activity (PubChem)
This is a sample that favours compounds with a hit; in the whole collection about 11% have one here.
M1 antagonist = antagonists of rat M1 muscarinic receptor; B-score at 10 µM; 64,000 tested, 3.4% active; CHO-M1 cells, Fluo-4 calcium, ACh EC80 antagonist mode; active compounds read low; Muscarinic acetylcholine receptor M1 (Rattus norvegicus), P08482;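 active = calcium fluorescence response, raw or row-and-column corrected B-score, differing from the plate sample mean either way at a set confidence level, mostly lower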
Htt clearance = clearance of mutant huntingtin inclusions, primary screen, imaging, HeLa Exon1htt(103Q)mCFP, confocal imaging. aggregate imaging; zero = plate's median compound well. inhibition, % at 1.5 µM. 47,000 tested, 0.42% active;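 active = inhibition of aggregate fluorescence above about 70%, also judged a hit by eye on the cell image, limit read from the data, passing the limit was not always enough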;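 note: cells exposed to compound for three days before fixation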
D1 mod = D1 CRE-luciferase signal change, two-sided – cell-based, HEK293 D1, dopamine EC30, D1 allosteric modulator project, primary screen; D(1A) dopamine receptor (Homo sapiens), P21728; dopamine EC30 potentiation; actives deviate in either direction; B-score at 10 µM; 58,000 tested, 5.9% active;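 active = luminescence count or its row- and column-corrected plate score outside the 99.7% band of the plate's sample wells, on either side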
Target sequence (P21728 whole entry, looked up): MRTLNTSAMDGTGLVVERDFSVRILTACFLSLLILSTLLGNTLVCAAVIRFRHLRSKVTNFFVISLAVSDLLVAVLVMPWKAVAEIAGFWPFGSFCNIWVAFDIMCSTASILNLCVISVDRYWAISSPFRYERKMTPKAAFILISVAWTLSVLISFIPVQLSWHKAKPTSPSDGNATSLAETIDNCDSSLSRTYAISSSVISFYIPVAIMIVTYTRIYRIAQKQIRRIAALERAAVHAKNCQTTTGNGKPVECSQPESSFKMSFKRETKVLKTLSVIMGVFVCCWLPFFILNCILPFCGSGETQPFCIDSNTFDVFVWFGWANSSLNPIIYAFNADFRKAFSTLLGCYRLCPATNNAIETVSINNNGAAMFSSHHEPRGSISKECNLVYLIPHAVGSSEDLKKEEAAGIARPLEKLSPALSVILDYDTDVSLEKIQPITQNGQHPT
SF-1 act = activators of human SF-1, primary screen, cell-based, CHO-K1, Gal4-SF-1 LBD, luciferase luminescence; CHO-K1 Gal4-SF-1 LBD luciferase reporter; % increase over DMSO SF-1-specific signal; activation, % at 10 µM; 65,000 tested, 1.9% active; AID 522, 2006;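 active = activation above the mean activation of all tested compounds plus 3 SD, cut at about 50% in these data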
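Compound – one dose, 10 µM compound, 1% DMSO · Test system – transient Gal4-SF-1 LBD reporter, CHO-K1 · Input – 4,000 cells in each well · Read-out basis – percent activation relative to DMSO median and mock-transfected background · Replicates – single measurement per compound · Technique – steady-glow luciferase luminescence, read after 15 min reagent incubation · Timing – 20 h compound treatment, 37 °C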
M1 agonist = M1 muscarinic receptor agonists, primary screen, CHO-M1 cells, Fluo-4 calcium, agonist mode; Fluo-4 calcium fluorescence; active compounds read high; B-score at 10 µM; Muscarinic acetylcholine receptor M1; AID 626, 2007; 64,000 tested, 3% active;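 active = fluorescence rise, raw or as B-score row- and column-corrected plate score, outside the 99.7% band of its plate's samples, either direction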
RORA act = activators of orphan receptor RORA, primary screen, cell-based, luminescence. Nuclear receptor ROR-alpha (Homo sapiens), P35398. CHO-K1 Gal4-RORA LBD luciferase reporter; percent increase over mock-subtracted basal signal. activation, % at 10 µM. 65,000 tested, 1.5% active. AID 560, 2006;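 active = activation above the mean of all tested compounds plus 3 SD, cut at about 49% in these data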;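 note: 0% = DMSO-treated RORA cells and 100% = added signal equal to DMSO minus mock-transfected cells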
Starred values were filed as active, the others as inactive; ? = inconclusive; . = not tested or not shown.

SMILES	M1 antagonist	Htt clearance	D1 mod	SF-1 act	M1 agonist	RORA act
CSc1nc2ccc3nc(NC(=O)c4cccs4)sc3c2s1	0.41	-21	-1.5	64*	-0.7	39
CCCOc1ccc2[nH]cc(C(=O)O)c(=O)c2c1	-0.59	.	0.75	-10	0.018	7
CCC(=O)Nc1c(C#N)c2nc3ccccc3nc2n1-c1ccc(C)cc1	0.42	.	1.9	15	4.3*	4
COc1cccc(NC(=O)c2ccc3snnc3c2)c1	.	-56	.	.	.	.
Cn1c(=O)[nH]c(=O)c2[nH]c(CN3CCN(C(=O)c4ccco4)CC3)nc21	-0.34	-27	0.51	-3	0.58	-1
Cc1oc(-c2nc3ccccc3n2C)cc1C(=O)c1ccccc1	-1.9	.	-3.8*	-22	-0.84	-32
CCN1CCN(CCNC(=O)C2CCCN(Cc3nc(-c4cccc(Cl)c4)oc3C)C2)CC1 (configuration not stated)	0.38	.	-0.55	4	0.76	26
CCCCCc1c(C)nc(N2CCc3ccccc32)[nH]c1=O	1.5*	59	-1.1	1	-0.75	5
c1ccc(-c2nc3nc4ccccc4nc3n2Cc2ccco2)cc1	-0.14	-42	-0.5	48	1.1	62*
CCOC(=O)c1ccc2nc(C)c3c(c2c1)OC(C)C3 (configuration not stated)	0.15	17	-2.7*	-10	-0.15	-16
Cc1cc(C)c2c(n1)sc1c(N3CCOCC3)ncnc12	0.32	?	2.8*	21	-0.85	-10
CCCN(CCC)C(=O)c1c(C)[nH]c(C(=O)OCC)c1C	-1.3	55	-0.5	-9	0.053	6
O=C(c1ccco1)N1CCN(CC(=O)N2CCCc3c2c(=O)oc2ccc(O)cc32)CC1	0.21	.	0.48	-23	0.99	-2
CNC(=O)CSc1nnc(-c2cc(C)cc(C)c2)o1	0.17	.	-3.2*	2	1	0
O=C(Nc1ccc2nn(-c3ccccc3)nc2c1)c1cccnc1	0.11	.	-1.1	61*	-0.67	46
CCN1CCN(S(=O)(=O)c2ccc(OC)c(Br)c2)CC1	-0.081	-11	-0.13	-7	0	-18
Fc1ccccc1CSc1nnc(-c2cccs2)o1	0.37	.	-0.059	92*	0.025	50*
CCOC(=O)N1CCN(C(=O)c2ccc3c(=O)n(CC4CCCO4)c(=S)[nH]c3c2)CC1 (configuration not stated)	.	-11	.	.	.	.
O=C(NS(=O)(=O)c1ccc(NC(=O)C2CCCO2)cc1)c1ccccc1 (configuration not stated)	0.12	.	-0.18	-14	-0.24	-3
CCOC(=O)CC(=O)CSc1nnc2c(n1)[nH]c1ccccc12	-0.53	.	-0.54	53*	-1.2	45
Cc1noc(C)c1COC(=O)c1ccc2c(c1)OCCO2	.	.	.	-10	.	-4
Cc1c(C(=O)N2CCOCC2)[nH]c2c1C(=O)CC(c1ccccc1Cl)C2 (configuration not stated)	0.41	35	0.093	67*	-0.76	45
O=C(c1cc2ccccc2oc1=O)N(Cc1ccccc1)Cc1ccc2c(c1)OCO2	.	36	.	.	.	.
Clc1ccc(Br)cc1-c1nc(-c2cccnc2)no1	0.099	-5	2.8	5	-1	13
O=C(CCCc1cccs1)Nc1nc2c(s1)CCCC2	-0.45	0	-1.6	73*	0.46	37
SMILES	M1 antagonist	Htt clearance	D1 mod	SF-1 act	M1 agonist	RORA act
CC(=O)Nn1cc2c(c1-c1ccccc1)c(=O)n(C)c(=O)n2C	-0.34	34	1.3	-7	-0.92	-3
O=C1Nc2cc3c(cc2Sc2ccccc21)OCCO3	-0.0051	.	1.3	-22	0.11	-11
C(=C\c1ccccc1)/CN1CCN(Cc2ccc3c(c2)OCCO3)CC1	-2.5	14	0.21	-2	0.37	-6
Cc1ccc(S(=O)(=O)N(CC(=O)N2CCCCC2)c2cccc(C)c2)cc1	.	-1	.	.	.	.
COCc1cc(C)c2c(N)c(C#N)sc2n1	0.68	-4	-0.4	-7	-1.6	0
C/C(N)=C(/C#N)C(=O)CSc1nnc(NC(C)C)s1	-0.095	-10	-0.15	29	0.75	13
COC(=O)Cc1cc(=O)[nH]c(Nc2nc3ccccc3o2)n1	-0.12	75*	1.3	1	1.9	11
CNc1nnc(-c2cc3ccccc3oc2=O)s1	-0.12	13	-0.73	32	-0.19	36
O=C(NCc1ccco1)C1CCN(c2nnc(-n3cccc3)s2)CC1	-0.39	.	.	-7	0.46	9
Cc1ccc(S(=O)(=O)N2CCCC(C(=O)NCCc3ccc4c(c3)OCO4)C2)cc1 (configuration not stated)	-0.035	.	0.058	-14	-1.3	18
Cc1ccc(Cn2nnc(C(=O)Nc3cc(C)ccc3C)c2N)cc1	1.8*	-34	-0.17	0	0.064	-14
CCCc1cc(=O)[nH]c(SCC(=O)c2cc(C)n(C)c2C)n1	.	-84	.	.	.	.
CN1/C(=C\C(=O)COc2ccc3c(c2)OCO3)C(C)(C)c2ccccc21	-1.3	.	-0.76	-9	-0.11	-3
CCOC(=O)N1CCN(c2nc3ccccc3nc2C(C#N)S(=O)(=O)c2ccc(C)cc2)CC1 (configuration not stated)	.	.	0.082	5	.	24
O=C(Nc1cc2nn(-c3ccccc3)nc2cc1Cl)c1ccco1	0.45	13	0.66	73*	0.97	25
COc1cc2c(C(=O)N3CCN(C4CCCCC4)CC3)cn(CC(C)C)c(=O)c2cc1OC	.	-35	-5.7*	2	.	19
Cc1cccc(-c2nc(C#N)c(NC3CCCCC3)o2)c1	-0.043	-8	.	50*	-0.15	35
COC(=O)c1cc(NC(=O)c2nccnc2C(=O)O)cc(C(=O)OC)c1	0.74	.	.	5	-0.32	10
COC(=O)CCN1CCC(C(N)=O)CC1	-0.37	.	0.17	-1	-0.73	21
CC(=O)NC1(c2cccc(F)c2)CCN(C(=O)Nc2ccc(C#N)cc2)CC1	0.76	.	.	7	0.39	-16
CS(=O)(=O)N(CC(=O)N1CCCC1)c1cccc(Cl)c1	.	.	-0.23	17	.	-18
O=C1C(C=Nc2ccccc2O)=C(O)c2ccccc21	-1.1	.	-5.6*	-1	-0.072	10
COc1ccc(NC(=O)Nc2cccc(OC)c2)cc1	0.45	.	-0.7	35	0.95	68*
Clc1ccc(-c2nc(-c3ccccn3)no2)cc1Cl	-0.16	.	-5.5*	-51	-1.1	-51
CCC(C#CCN1CCOCC1)(CC)OCCC#N	0.21	-14	-0.06	-18	-0.29	-6
